Results published in ChEMBL document CHEMBL2046381, “Defining the mechanism of action and enzymatic selectivity of psammaplin A against its epigenetic targets” (J Med Chem, 2012).
Calls of active or inactive are those of the source. How the calls were made is not given here.

Key:
[1] = target: T1, Histone deacetylase-like amidohydrolase (Alcaligenes sp. (strain DSM 11172) (Bordetella sp. (strain FB188)), UniProt Q70I53); experiment: Inhibition of Bordetella sp. (strain FB188) N-terminus His-tagged HDAH expressed in Escherichia coli BL21 (DE3); design: species or system Alcaligenaceae bacterium FB188
T1 sequence (Q70I53 whole entry): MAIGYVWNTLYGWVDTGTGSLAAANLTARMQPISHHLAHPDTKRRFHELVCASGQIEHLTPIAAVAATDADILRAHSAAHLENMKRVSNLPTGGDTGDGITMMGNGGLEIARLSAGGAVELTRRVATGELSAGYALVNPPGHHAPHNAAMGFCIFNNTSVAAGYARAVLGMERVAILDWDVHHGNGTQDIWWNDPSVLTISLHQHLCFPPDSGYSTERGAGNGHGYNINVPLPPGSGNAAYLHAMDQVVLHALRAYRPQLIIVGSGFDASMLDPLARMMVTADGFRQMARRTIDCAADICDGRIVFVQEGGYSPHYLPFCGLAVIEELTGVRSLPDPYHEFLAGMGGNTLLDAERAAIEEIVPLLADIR
In short: (§1)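 Recombinant N-terminal His6-tagged HDAH from Bordetella strain FB188, expressed in E. coli BL21, purified on zinc-loaded His-Trap column, eluted with 500 mM imidazole, dialyzed into assay buffer (>98% pure by SDS-PAGE). Tested directly against compounds; thiols generated in situ from disulfides with TCEP.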

[2] = target: T2, Protein deacetylase HDAC6 (Homo sapiens, UniProt Q9UBN7); experiment: Inhibition of human recombinant HDAC6 using Boc-lys(Ac)-AMC as substrate preincubated for 20 mins with substrate measured after 60 mins by fluorescence analysis
T2 sequence (Q9UBN7 whole entry): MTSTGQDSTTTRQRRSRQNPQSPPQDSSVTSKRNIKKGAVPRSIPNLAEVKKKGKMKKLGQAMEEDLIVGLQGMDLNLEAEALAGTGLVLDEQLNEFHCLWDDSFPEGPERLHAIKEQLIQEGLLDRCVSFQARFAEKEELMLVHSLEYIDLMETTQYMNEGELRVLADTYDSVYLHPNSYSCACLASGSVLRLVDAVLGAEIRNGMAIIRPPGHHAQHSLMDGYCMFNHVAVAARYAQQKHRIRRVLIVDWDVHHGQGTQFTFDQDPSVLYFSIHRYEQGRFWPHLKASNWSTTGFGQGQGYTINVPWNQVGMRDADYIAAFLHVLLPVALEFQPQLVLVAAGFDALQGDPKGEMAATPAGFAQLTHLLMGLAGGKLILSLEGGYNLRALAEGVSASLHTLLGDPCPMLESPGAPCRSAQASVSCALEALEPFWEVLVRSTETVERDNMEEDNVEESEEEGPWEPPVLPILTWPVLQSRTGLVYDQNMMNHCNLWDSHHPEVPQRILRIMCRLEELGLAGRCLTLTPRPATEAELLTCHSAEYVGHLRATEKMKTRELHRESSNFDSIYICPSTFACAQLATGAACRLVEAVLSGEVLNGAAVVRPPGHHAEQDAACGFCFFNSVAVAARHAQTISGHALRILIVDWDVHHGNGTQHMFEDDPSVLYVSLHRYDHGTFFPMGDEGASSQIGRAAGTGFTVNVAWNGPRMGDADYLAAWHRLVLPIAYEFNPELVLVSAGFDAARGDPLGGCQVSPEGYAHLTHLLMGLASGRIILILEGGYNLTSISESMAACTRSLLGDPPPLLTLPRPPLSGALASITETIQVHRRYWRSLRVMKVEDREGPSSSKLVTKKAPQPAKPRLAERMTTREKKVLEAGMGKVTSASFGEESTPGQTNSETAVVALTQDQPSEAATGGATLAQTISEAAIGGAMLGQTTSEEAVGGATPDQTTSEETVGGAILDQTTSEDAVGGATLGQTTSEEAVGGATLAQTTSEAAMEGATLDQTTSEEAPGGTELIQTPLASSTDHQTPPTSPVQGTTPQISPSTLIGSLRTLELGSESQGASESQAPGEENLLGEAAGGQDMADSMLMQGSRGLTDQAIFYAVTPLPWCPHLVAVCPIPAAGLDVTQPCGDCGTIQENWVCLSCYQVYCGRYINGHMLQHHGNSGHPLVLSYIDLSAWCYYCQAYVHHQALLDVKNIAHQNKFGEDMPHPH

MCF7 = experiment: Growth inhibition of human MCF7 cells after 96 hrs by sulphorhodamine B assay; type: functional; settings: MCF7, 96 h
In short: (§2)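 SRB growth assay; MCF7 and WI38 seeded 4000 cells/well, A549 2000 cells/well, attached overnight, then exposed to freshly made drug solutions (0.1 to 50 μM) for 96 h. Fixed with cold 10% TCA, stained with 0.4% SRB; absorbance at 540 nm as percent of untreated control, IC50 from mean absorbance.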

Histone deacetylase 8 = target: T3, Histone deacetylase 8 (Homo sapiens, UniProt Q9BY41); experiment: Inhibition of human recombinant HDAC8 using Boc-lys(Ac)-AMC as substrate preincubated for 20 mins with substrate measured after 60 mins by fluorescence analysis
T3 sequence (Q9BY41 whole entry): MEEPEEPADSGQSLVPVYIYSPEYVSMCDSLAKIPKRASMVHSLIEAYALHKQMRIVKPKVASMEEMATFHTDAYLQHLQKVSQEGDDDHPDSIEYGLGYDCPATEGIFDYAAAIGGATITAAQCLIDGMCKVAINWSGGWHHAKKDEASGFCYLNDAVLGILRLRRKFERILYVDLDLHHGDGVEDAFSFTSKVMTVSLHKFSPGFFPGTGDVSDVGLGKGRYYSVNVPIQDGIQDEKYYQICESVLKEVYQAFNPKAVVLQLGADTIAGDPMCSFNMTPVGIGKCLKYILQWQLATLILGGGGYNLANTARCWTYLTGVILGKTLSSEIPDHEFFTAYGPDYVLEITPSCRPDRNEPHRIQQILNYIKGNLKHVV

Histone deacetylase 1 = Histone deacetylase 1 (Homo sapiens, UniProt Q13547); experiment: Inhibition of human recombinant HDAC1 using Boc-lys(Ac)-AMC as substrate preincubated for 20 mins with substrate measured after 60 mins by fluorescence analysis
Sequence of Histone deacetylase 1 (Q13547 whole entry): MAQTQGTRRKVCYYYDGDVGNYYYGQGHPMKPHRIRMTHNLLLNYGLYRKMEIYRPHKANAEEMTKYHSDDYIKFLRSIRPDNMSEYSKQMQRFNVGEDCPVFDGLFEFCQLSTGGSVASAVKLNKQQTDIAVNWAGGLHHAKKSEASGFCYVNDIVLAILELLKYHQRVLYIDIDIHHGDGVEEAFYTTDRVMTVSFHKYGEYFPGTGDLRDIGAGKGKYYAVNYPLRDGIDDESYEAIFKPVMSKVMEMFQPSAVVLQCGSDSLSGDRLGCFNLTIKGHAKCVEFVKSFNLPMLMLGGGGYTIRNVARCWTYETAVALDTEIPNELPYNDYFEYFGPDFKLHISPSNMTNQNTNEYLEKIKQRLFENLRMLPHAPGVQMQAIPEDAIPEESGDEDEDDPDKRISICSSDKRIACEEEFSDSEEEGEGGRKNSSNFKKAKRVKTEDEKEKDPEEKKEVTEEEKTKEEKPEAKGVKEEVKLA

[3] = Growth inhibition of human WI38 cells after 96 hrs by sulphorhodamine B assay; type: cell-based; settings: WI-38 cells; in short: as §2
[4] = target: T4, Histone deacetylase-like amidohydrolase (Alcaligenes sp. (strain DSM 11172) (Bordetella sp. (strain FB188))) (UniProt Q70I53); experiment: Inhibition of Bordetella sp. (strain FB188) N-terminus His-tagged HDAH expressed in Escherichia coli BL21 (DE3) up to 100 uM; settings: Alcaligenaceae bacterium FB188; in short: as §1
T4 sequence (whole entry): T1 sequence (Q70I53 whole entry)

For `N/N=C(\Cc1ccc(O)c(Br)c1)C(=O)NCCS`, the IC50 [1] was 32 µM, the IC50 [2] was 1000 nM and the GI50 (MCF7) was 3.42 µM. It also gave an IC50 (Histone deacetylase 8) of 13 µM, an IC50 (Histone deacetylase 1) of 5 nM and a GI50 at 96 h [3] of 37.2 µM. For the same molecule, the inhibition [4] was “inactive”.
